From ChEMBL document CHEMBL1148440, “4-(tetralin-1-yl)- and 4-(naphthalen-1-yl)alkyl derivatives of 1-cyclohexylpiperazine as sigma receptor ligands with agonist sigma2 activity” (J Med Chem, 2004)

How the values were obtained:
D(2) dopamine receptor = D(2) dopamine receptor (Rattus norvegicus, UniProt P61169); test: In vitro binding affinity at Dopamine receptor D2 in rat striatum by [3H]spiroperidol displacement.; type: tissue-based
Summary of the method: (§1)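 Competition binding was run with radioligand displacement: [3H]spiroperidol for D2-like, [3H]prazosin for α1 and [3H]granisetron for 5-HT3. D2 values are the mean of three independent experiments.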

[1] = target: Sigma non-opioid intracellular receptor 1 (Homo sapiens) (UniProt Q99720); test: Binding affinity ratio of sigma 1 receptor to that of sigma 2 receptor
Sigma non-opioid intracellular receptor 1 (Homo sapiens), sequence (Q99720 whole entry): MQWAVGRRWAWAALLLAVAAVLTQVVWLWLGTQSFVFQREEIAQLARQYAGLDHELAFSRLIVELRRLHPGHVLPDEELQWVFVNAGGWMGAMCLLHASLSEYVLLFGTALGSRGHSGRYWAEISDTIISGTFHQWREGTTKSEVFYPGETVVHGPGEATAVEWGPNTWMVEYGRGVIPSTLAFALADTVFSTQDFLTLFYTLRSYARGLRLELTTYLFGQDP
Summary of the method: (§2)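 Sigma-1 binding used guinea pig brain membranes without cerebellum with (+)-[3H]pentazocine. […] IC50 came from 6–9 drug concentrations in two or three experiments with duplicate samples, then converted to apparent Ki. Ratios are computed from these Ki values.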

[2] = target: T1, Adrenergic receptor alpha-1 (Rattus norvegicus, UniProt P15823+P23944+P43140); test: In vitro binding affinity at alpha-1 adrenergic receptor in rat cortex by [3H]prazosin displacement.; summary of the method: as §1
T1 sequence (P15823 whole entry): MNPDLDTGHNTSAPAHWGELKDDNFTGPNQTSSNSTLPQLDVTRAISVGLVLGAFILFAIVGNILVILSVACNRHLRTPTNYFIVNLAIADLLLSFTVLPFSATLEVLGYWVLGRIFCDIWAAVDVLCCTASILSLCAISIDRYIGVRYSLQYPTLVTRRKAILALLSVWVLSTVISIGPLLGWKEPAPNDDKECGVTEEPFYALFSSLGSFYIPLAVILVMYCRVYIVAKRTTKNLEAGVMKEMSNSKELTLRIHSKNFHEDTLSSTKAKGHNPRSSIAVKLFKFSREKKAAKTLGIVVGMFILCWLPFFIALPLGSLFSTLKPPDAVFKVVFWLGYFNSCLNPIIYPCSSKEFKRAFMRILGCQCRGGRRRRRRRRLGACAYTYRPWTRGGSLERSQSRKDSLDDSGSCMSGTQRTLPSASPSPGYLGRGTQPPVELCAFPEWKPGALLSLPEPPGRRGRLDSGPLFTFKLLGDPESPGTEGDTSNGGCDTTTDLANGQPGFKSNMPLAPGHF
T1 sequence (P23944 whole entry): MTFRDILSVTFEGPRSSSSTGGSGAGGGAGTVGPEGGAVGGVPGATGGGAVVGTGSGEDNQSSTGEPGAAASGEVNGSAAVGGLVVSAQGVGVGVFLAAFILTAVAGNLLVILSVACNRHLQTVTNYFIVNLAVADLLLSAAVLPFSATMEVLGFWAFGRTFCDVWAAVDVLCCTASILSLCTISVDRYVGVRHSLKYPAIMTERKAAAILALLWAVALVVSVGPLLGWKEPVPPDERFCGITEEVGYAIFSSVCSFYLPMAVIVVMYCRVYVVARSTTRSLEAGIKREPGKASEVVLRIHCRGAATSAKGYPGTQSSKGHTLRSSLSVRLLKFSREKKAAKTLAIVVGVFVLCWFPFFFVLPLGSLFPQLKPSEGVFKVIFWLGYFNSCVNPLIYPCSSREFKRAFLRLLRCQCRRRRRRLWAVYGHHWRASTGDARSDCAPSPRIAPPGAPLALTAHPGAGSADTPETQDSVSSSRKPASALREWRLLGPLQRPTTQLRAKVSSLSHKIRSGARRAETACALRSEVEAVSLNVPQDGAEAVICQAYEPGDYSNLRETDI
T1 sequence (P43140 whole entry): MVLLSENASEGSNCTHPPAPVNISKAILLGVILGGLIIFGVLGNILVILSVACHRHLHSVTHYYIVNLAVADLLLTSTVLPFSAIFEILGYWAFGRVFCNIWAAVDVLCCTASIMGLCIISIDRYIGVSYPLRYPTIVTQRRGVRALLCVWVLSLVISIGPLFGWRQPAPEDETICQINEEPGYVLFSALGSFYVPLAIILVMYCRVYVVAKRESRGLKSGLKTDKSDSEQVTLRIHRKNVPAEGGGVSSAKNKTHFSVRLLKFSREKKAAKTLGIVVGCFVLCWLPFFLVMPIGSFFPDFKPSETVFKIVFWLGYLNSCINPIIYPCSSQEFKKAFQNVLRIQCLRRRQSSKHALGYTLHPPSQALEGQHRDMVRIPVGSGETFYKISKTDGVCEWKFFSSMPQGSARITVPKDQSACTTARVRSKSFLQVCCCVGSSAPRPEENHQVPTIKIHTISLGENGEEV

Cavia porcellus [3] = species on record: Cavia porcellus; test: Inhibition of electrically stimulated contractions of the isolated guinea pig badder.; type: functional
[4] = target: T2, Serotonin 3 (5-HT3) receptor (Rattus norvegicus, UniProt P35563+Q9JJ16); test: In vitro binding affinity at serotonin 5-hydroxytryptamine 3 receptor in rat cortex by [3H]granisetron displacement.; summary of the method: as §1
T2 sequence (P35563 whole entry): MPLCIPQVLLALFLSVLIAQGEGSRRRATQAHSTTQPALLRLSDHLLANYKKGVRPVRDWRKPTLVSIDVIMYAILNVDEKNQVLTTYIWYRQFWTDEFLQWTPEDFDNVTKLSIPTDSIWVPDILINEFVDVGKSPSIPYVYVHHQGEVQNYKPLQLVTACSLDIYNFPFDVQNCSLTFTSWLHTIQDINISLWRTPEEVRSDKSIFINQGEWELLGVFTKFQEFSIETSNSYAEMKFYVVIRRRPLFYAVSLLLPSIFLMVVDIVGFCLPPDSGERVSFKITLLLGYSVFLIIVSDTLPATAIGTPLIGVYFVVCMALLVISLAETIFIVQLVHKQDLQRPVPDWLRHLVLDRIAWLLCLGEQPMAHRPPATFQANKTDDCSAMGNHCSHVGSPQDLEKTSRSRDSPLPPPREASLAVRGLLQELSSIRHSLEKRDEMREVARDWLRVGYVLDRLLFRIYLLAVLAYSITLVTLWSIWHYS
T2 sequence (Q9JJ16 whole entry): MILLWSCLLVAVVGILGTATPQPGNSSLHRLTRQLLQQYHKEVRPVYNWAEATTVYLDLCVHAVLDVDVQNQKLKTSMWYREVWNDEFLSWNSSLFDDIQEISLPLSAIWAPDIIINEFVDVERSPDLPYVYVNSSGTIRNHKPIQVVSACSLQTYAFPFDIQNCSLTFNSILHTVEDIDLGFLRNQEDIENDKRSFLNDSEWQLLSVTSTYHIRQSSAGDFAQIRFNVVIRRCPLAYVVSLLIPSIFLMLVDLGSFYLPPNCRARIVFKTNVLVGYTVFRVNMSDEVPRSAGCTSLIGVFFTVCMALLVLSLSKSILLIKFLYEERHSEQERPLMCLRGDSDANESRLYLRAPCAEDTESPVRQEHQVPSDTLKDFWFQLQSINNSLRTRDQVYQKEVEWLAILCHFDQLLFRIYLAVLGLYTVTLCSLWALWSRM

Sigma 2 receptor [5] = test: In vitro binding affinity at opioid sigma-2 receptor in rat liver membranes by [3H]-DTG displacement in the presence of 1 uM (+)-pentazocine.; type: cell membranes, Membrane
[6] = target: Sigma non-opioid intracellular receptor 1 (Homo sapiens) (UniProt Q99720); test: Binding affinity ratio of sigma 2 receptor to that of sigma 1 receptor; summary of the method: as §2
Cavia porcellus [7] = species on record: Cavia porcellus; test: Inhibition of electrically stimulated contractions of the isolated guinea pig badder at 30 uM.; type: functional
Sigma 2 receptor [8] = test: In vitro binding affinity at opioid sigma-2 receptor in rat liver membranes by [3H]DTG displacement in the presence of 1 uM (+)-pentazocine.; type: cell membranes, Membrane

D(2) dopamine receptor, sequence (P61169 whole entry): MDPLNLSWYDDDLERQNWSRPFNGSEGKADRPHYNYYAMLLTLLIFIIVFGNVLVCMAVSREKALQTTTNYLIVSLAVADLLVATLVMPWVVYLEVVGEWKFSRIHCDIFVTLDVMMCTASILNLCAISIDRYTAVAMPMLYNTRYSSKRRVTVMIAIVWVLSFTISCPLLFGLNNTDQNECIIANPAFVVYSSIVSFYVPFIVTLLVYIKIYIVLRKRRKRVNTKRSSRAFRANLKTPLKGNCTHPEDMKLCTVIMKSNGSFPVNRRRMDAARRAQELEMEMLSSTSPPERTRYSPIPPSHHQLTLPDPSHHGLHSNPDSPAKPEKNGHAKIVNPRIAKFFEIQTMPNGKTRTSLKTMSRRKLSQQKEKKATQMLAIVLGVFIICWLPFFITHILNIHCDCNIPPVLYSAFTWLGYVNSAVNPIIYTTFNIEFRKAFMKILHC

Ki (D(2) dopamine receptor) | Ratio [1] | Ki [2] | EC50 (Cavia porcellus [3]) | Ki [4] | Ki (Sigma 2 receptor [5]) | Ratio [6] | Ki (Sigma 2 receptor [8]) | SMILES | inhibition at 30 µM (Cavia porcellus [7])
2450 nM | 4.3 | > 7500 nM | 4900 nM | > 700 nM | 0.35 nM | – | – | COc1cccc2c1CCCC2CCCCCN1CCN(C2CCCCC2)CC1 (stereo unspecified) | –
604 nM | – | > 7500 nM | 2620 nM | > 700 nM | 0.34 nM | – | – | COc1cccc2c1CCCC2CCCN1CCN(C2CCCCC2)CC1 (stereo unspecified) | –
3670 nM | – | > 7500 nM | 9940 nM | > 700 nM | 3.58 nM | – | – | COc1cccc2c1CCCC2CCCCN1CCN(C2CCCCC2)CC1 (stereo unspecified) | –
1620 nM | – | > 7500 nM | 16100 nM | > 700 nM | 21.1 nM | 13 | – | COc1cccc2c1CCCC2CCN1CCN(C2CCCCC2)CC1 (stereo unspecified) | –
– | – | > 7500 nM | 1500 nM | > 700 nM | 2.09 nM | – | – | COc1cccc2c1CCC[C@@H]2CCCN1CCN(C2CCCCC2)CC1 | –
3480 nM | – | > 7500 nM | 25300 nM | > 700 nM | 103 nM | 34 | – | COc1cccc2c1CCCC2CCCCCCN1CCN(C2CCCCC2)CC1 (stereo unspecified) | –
– | – | > 7500 nM | 1750 nM | > 700 nM | 8.65 nM | – | – | COc1cccc2c1CCC[C@H]2CCCN1CCN(C2CCCCC2)CC1 | –
– | – | > 7500 nM | – | > 700 nM | 2.66 nM | – | – | Oc1cccc2c1CCCC2CCCN1CCN(C2CCCCC2)CC1 (stereo unspecified) | –

The remaining lines, values behind:

SMILES | Ki (D(2) dopamine receptor) | Ratio [1] | Ki [2] | EC50 (Cavia porcellus [3]) | Ki [4] | Ki (Sigma 2 receptor [5]) | Ratio [6] | Ki (Sigma 2 receptor [8]) | inhibition at 30 µM (Cavia porcellus [7])
c1ccc2c(c1)CCCC2CCCCCN1CCN(C2CCCCC2)CC1 (stereo unspecified) | – | – | > 7500 nM | – | > 700 nM | 7.85 nM | 5.4 | – | –
Oc1ccc2c(c1)CCCC2CCCN1CCN(C2CCCCC2)CC1 (stereo unspecified) | – | – | > 7500 nM | – | > 700 nM | 1.12 nM | 1.6 | – | –
c1ccc2c(c1)CCCC2CCCN1CCN(C2CCCCC2)CC1 (stereo unspecified) | – | – | > 7500 nM | – | > 700 nM | 0.68 nM | 1.1 | – | –
c1ccc2c(CCCCN3CCN(C4CCCCC4)CC3)cccc2c1 | – | – | > 7500 nM | – | > 700 nM | 30.5 nM | 139 | – | –
COc1ccc2c(c1)C(CCCN1CCN(C3CCCCC3)CC1)CCC2 (stereo unspecified) | 479 nM | 7.4 | > 7500 nM | – | > 700 nM | 1.22 nM | – | – | –
Cc1ccccc1NC(=N)Nc1ccccc1C [DITOLYLGUANIDINE] | – | – | – | 6900 nM | – | – | – | – | –
COc1ccc2c(c1)CCCC2CCCN1CCN(C2CCCCC2)CC1 (stereo unspecified) | – | – | > 7500 nM | – | > 700 nM | 5.42 nM | 15 | – | –
c1ccc2c(CCCCCN3CCN(C4CCCCC4)CC3)cccc2c1 | – | 4.2 | – | 2950 nM | – | 0.57 nM | – | – | –
COc1cccc2c(CCCN3CCN(C4CCCCC4)CC3)cccc12 | – | – | > 7500 nM | – | > 700 nM | 9.24 nM | – | – | –
COc1cccc2c1CCCC2CN1CCN(C2CCCCC2)CC1 (stereo unspecified) | 4260 nM | – | > 7500 nM | 11500 nM | > 700 nM | 16.4 nM | 53 | – | –
c1ccc2c(c1)CCCC2CCCCN1CCN(C2CCCCC2)CC1 (stereo unspecified) | – | – | > 7500 nM | – | > 700 nM | 14.6 nM | – | – | –
c1ccc(CCN2CCCCC2)cc1 | – | 1.6 | > 7500 nM | – | > 700 nM | 194 nM | – | – | 41%
COc1cccc2c1CCCC2N1CCN(C2CCCCC2)CC1 (stereo unspecified) | 1160 nM | – | > 7500 nM | 6970 nM | > 700 nM | – | 20 | 7.9 nM | –
c1ccc2c(CCCN3CCN(C4CCCCC4)CC3)cccc2c1 | – | 3.1 | > 7500 nM | 1820 nM | > 700 nM | 0.69 nM | – | – | –
